High-throughput results: PubChem, several laboratories
Most compounds without a hit are left out; they make up all but 2% or so of the library.
NTR1 agonist = activates human neurotensin receptor 1; P30989; NTR1-U2OS beta-arrestin-GFP spot imaging, agonist mode; activation, % at 20 µM; 330,000 compounds, 0.17% hits;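 active means activation at or above 40% of the spot to cytoplasm intensity ratio, with at least 20 cells analyzed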;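 further: 0% = DMSO without peptide and 100% = 100 nM NTR1 peptide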
GRK2 aptamer HTS = blocks RNA aptamer binding to human GRK2. P25098. inhibition of aptamer binding, % at 10 µM. bead flow cytometry, FAM-aptamer displacement from GRK2. AID 488847. 330,000 compounds, 0.59% hits;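 active means inhibition of aptamer binding above 40%, roughly 3 SD of noise, on plates passing a quality check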;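 further: median bead fluorescence of bound FAM aptamer so fluorescent compounds give negative values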
Arr AP2 block = blocks beta-arrestin peptide binding to AP2 adaptin; FITC-arrestin peptide / GST-AP2 beads, flow cytometry; AP2 beta2 appendage carries R879A mutation; inhibition, % at 10 µM; 340,000 compounds, 0.31% hits; AID 504490;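 active means inhibition above a set limit, near 3 SD of compounds lacking own fluorescence, cut at about 54% in these data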;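 further: plate controls were DMSO wells for no effect and 5 µM unlabelled arrestin peptide for full effect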
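test system = AP2 appendage R879A on GSH beads | buffer or medium = PBS plus Tween 20 (0.05%) and BSA (0.1%) | incubation = 12 min plus 1 h, RT | detection = bead flow cytometry, FITC channel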
H9c2 TAG inh = inhibitors of triacylglycerol accumulation. inhibition, % at 12.5 µM. H9c2 cells, Nile Red lipid (TAG) fluorescence; cells loaded with 200 µM oleic acid. AID 651582. 230,000 compounds, 0.66% hits;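 active means pattern-corrected inhibition of lipid staining of at least 50% with the nuclear-stain viability signal not falling by more than 50%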;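 further: 0% = DMSO wells and 100% = triacsin C control wells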
Beta2AR agonist = activates human beta-2 adrenergic receptor causing internalization; P07550; Am2.2-beta2AR cells, FAP receptor internalization, flow cytometry; response, % (no concentration beside the values); 340,000 compounds, 0.43% hits; AID 504454;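 active means response above a set limit, near 3 SD of response in nonfluorescent compounds, cut at about 42% in these data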
Target sequence (P07550 whole entry, looked up): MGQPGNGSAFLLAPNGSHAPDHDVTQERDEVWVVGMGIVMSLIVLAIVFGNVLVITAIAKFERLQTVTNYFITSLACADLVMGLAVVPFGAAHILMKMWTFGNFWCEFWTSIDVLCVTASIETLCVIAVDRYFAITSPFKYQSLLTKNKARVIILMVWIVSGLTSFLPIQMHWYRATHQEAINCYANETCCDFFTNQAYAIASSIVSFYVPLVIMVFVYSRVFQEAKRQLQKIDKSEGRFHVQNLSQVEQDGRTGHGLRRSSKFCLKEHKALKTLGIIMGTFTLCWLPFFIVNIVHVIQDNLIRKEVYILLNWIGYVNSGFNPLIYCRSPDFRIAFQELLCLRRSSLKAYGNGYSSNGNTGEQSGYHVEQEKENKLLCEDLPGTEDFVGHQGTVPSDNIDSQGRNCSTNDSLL
Lipid droplet = modulators of hepatic lipid droplet formation. inhibition, % at 6.5 µM. AID 1656. AML12 mouse hepatocytes, oleate lipid droplets, BODIPY imaging. 240,000 compounds, 0.4% hits;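 active means lipid droplet intensity inhibited by at least 50%, with more than 500 cells counted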
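material = mouse AML12 hepatocyte cell line, fixed after treatment | also added = 100 µM oleic acid challenge | doses = compound at 6.5 µM only | schedule = overnight exposure | technique = Image-based BODIPY and DAPI two-channel analysis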
Arr AP2 CP1 = blocks beta-arrestin peptide binding to human AP2 | inhibition, % at 10 µM | GST-AP2 beads, FITC arrestin peptide binding, flow cytometry; GST-fused beta2-adaptin appendage, R879A mutant | 1,300 compounds, 2% hits | AID 504908 | shares compounds with Arr AP2 block;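 active means inhibition above a set limit, roughly 3 SD of non-fluorescent compound noise, cut at about 38% in these data; inactive means inhibition at or below that limit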;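 further: loss of bead fluorescence from 50 nM FITC arrestin peptide bound to appendage; 0% = negative control wells and 100% = excess unlabelled arrestin peptide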
GST GSH counter = disrupts GST binding to glutathione beads, arrestin-AP2 artifact | shares compounds with Arr AP2 block | inhibition, % at 10 µM | GST-fluorescein binding to GSH beads, fluorescence, counter-screen | 1,300 compounds, 2% hits;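 active means inhibition above 50%, about 3 SD of the inhibition seen with non-fluorescent compounds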;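 further: fluorescein maleimide labelled GST captured on 4 micron glutathione beads; higher means more loss of bead fluorescence from quenching or blocked binding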
An asterisk follows results filed as active; . = no result given.

SMILES	NTR1 agonist	GRK2 aptamer HTS	Arr AP2 block	H9c2 TAG inh	Beta2AR agonist	Lipid droplet	Arr AP2 CP1	GST GSH counter
COC(=O)CSc1nc(C)cc(C)c1C#N	2	17	1	14	0	18	.	.
O=c1c2cnn(-c3ccc(F)cc3)c2ncn1Cc1ccc(F)cc1	1	1	90*	-6	3	-26	-6	-1
Cc1nc2c(C)cccn2c(=O)c1NC(=O)c1cccs1	0	0	66*	-3	-2	.	6	5
CCCCc1cc(=O)oc2cc(C)cc(OC(C)C(=O)NCc3ccncc3)c12 (configuration not stated)	1	2	67*	.	2	-19	-6	-5
CCOC(=O)C1=C(COC(=O)CSc2ccc(Br)cc2)NC(=O)NC1C (configuration not stated)	1	4	-6	-21	6	.	.	.
C/C=C(/C)C(=O)Nc1cccc(C2=NOC3(C2)C[C@@H](C(N)=O)N(C(=O)CC)C3)c1 (some centres not stated)	2	0	.	5	-2	36	.	.
CC(C)c1ccc(NC(=O)C(c2ccccc2)N(Cc2ccco2)C(=O)CC2NC(=O)NC2=O)cc1 (configuration not stated)	1	0	52	12	-2	-2	.	.
Cc1ccc(CNC(=O)CCS(=O)(=O)c2ccc(C)cc2)cc1	0	1	70*	5	2	-4	-3	-5
COc1cccc(OC)c1C(=O)Nc1ccc(C(=O)NCc2ccccc2)cc1	-1	1	-5	-1	-1	0	.	.
O=C(Nc1nc2c(F)cc(F)cc2s1)c1ccc([N+](=O)[O-])o1	8	1	3	15	20	-13	.	.
COc1ccccc1CN1CC(C(=O)NCc2c(F)ccc(C)c2F)CCC1=O (configuration not stated)	1	5	9	.	8	12	-1	-4
COc1cc(/C=C2/C(=O)N=C(N)N2C)cc(OC)c1OC	0	2	84*	3	-1	8	11	4
COCC(=O)N1CCC(Oc2ccc(C(=O)N3C[C@H]4CC[C@H]3C4)cc2)CC1	0	0	-10	6	5	3	.	.
CCN1CCN(Cc2ccc(NC(=O)c3ccc(C)c(NC(=O)c4nccn4C)c3)cc2C(F)(F)F)CC1	1	0	-2	-6	9	5	.	.
Cc1ccc(C)c(NC(=O)C2CCCN(S(=O)(=O)c3cccnc3)C2)c1 (configuration not stated)	-1	0	-1	.	-5	2	.	.
Cc1ccc2nc(-c3ccc(NC(=O)CSc4ccccc4)cc3)[nH]c2c1	4	0	-7	.	9	8	.	.
CCOC(=O)c1ccccc1NC(=O)CSc1nc(N)cc(=O)[nH]1	2	12	19	7	8	19	.	.
COc1ccc(CNC(=O)CN(CC2CCCO2)C(=O)CNS(=O)(=O)c2ccc(C)cc2)cc1 (configuration not stated)	0	0	77*	-7	0	.	-4	1
Cn1ccnc1SCc1cn2ccccc2n1	-1	2	83*	5	-2	.	3	5
COc1cccc(-c2nc(CS(=O)(=O)CC(=O)NC3CCCC3)c(C)o2)c1	0	0	-2	.	3	3	.	.
CCOC(=O)N1CCN(C(=O)c2ccccc2N(Cc2ccccc2)S(=O)(=O)c2ccccc2)CC1	-1	2	-12	.	-7	-14	.	.
O=C(NCc1ccccc1)NCc1cccs1	1	0	12	6	0	-15	.	.
COc1ccc(-n2c(SCC(=O)O)nc3sc4c(c3c2=O)CCCC4)cc1	0	9	59*	.	5	-19	-4	0
C(=N\n1cnnc1)/c1ccc(N2CCOCC2)s1	4	1	92*	5	-7	.	-9	-5
Cc1ccc2nc(NC(=O)c3ccc(Br)o3)sc2c1	-1	1	14	-25	1	-3	.	.
SMILES	NTR1 agonist	GRK2 aptamer HTS	Arr AP2 block	H9c2 TAG inh	Beta2AR agonist	Lipid droplet	Arr AP2 CP1	GST GSH counter
CCc1cc(CNC(=O)c2cc(COc3ccc(C)nc3)on2)on1	2	0	-9	-1	-5	-17	.	.
Cc1c(Cl)cccc1NC(=O)Nc1cnccn1	1	0	-1	.	7	8	-6	3
Cc1ccc(CNC(=O)c2ccc(N3CCC4(CC3)CC(c3ccccc3)=NO4)c(NC(=O)c3ccccc3)c2)cc1	0	0	25	6	-3	.	.	.
Cc1cc(C)c(OCC(=O)Nc2nc3ccccc3[nH]2)c(C)c1	2	1	56*	-7	-20	8	5	3
Cc1ccc(S(=O)(=O)N2CCCC2)cc1[N+](=O)[O-]	6	0	12	.	1	20	.	.
COc1ccc2c(c1)S/C(=C\C(=O)c1ccncc1)N2C	1	6	91*	15	-2	.	5	-2
CCC1(c2ccccc2)NC(=O)N(CC(=O)Nc2ccc3c(c2)OCO3)C1=O (configuration not stated)	1	3	-4	.	4	.	.	.
CC1CCCN(C(=O)COC(=O)c2ccc(=O)n(Cc3ccccc3)n2)C1 (configuration not stated)	1	5	6	-6	0	.	.	.
COc1ncnc2c1ncn2CCCN[C@H](C)c1cccc2ccccc12	.	.	.	11	.	.	.	.
COc1cc(/C=C/C(=O)O)ccc1OS(=O)(=O)c1cc(Br)ccc1C	2	2	56*	2	9	.	-7	5
O=c1c(Cc2c(F)cccc2Cl)c(O)ccn1CCCn1ccnc1	1	0	63*	6	-3	3	-3	-7
O=C(O)c1cc(C(=O)O)cc(-c2ccc(/C=c3/sc4nc5ccccc5n4c3=O)o2)c1	.	.	16	.	2	-2	.	.
Nc1c(C(=O)OCC(=O)Nc2cccc([N+](=O)[O-])c2)[nH]c(=O)[nH]c1=O	-1	14	10	11	-6	.	.	.
COc1ccc(OC)c(-c2nc(CN3CCN(C(=O)c4ccco4)CC3)c(C)o2)c1	-1	0	-9	.	1	-2	.	.
COc1ccc(C(=O)[C@H]2[C@H]3C(=O)N(c4ccc(OC(C)=O)cc4)C(=O)[C@H]3C3C=CC=NN32)cc1 (some centres not stated)	0	0	21	3	14	13	.	.
C=C(C)[C@@H]1CC=C(CN2CCN(Cc3ccccc3)CC2)CC1	1	0	60*	.	-6	2	-4	2
COc1ccc(C2=NCN(c3ccc(C)cc3)C(=S)N2)cc1	0	0	80*	-62	-1	11	3	-12
